# Compound activity (PubChem)
# The full list was thinned out, with hits kept by preference.
# IDH1 mut inh – IDH1 R132H (human) inhibition; O75874; inhibition, % at 10 µM; IDH1 R132H reductase, diaphorase/resazurin fluorescence, 60 min; 70,000 compounds, 0.18% hits; in the data active = inhibition above about 34%; inconclusive = no clear call, values can overlap the other calls; inactive = below about 11%;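 note: 0% = DMSO and 100% = no enzyme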
# Target sequence (O75874 whole entry R132H): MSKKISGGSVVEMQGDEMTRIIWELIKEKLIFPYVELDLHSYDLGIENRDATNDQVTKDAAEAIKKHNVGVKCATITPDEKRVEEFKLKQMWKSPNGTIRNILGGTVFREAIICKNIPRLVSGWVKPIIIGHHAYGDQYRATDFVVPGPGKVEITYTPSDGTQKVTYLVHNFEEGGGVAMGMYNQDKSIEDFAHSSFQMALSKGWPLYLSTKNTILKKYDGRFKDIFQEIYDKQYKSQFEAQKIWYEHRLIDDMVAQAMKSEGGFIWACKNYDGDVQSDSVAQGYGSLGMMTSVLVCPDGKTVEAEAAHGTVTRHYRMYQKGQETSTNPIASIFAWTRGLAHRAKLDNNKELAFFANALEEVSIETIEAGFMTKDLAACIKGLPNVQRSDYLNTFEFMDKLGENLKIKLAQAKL
# GASC1 inh – blocks human GASC-1 (KDM4C) demethylase activity | AID 720574 | GST-KDM4C 2-372, H3K9me3 peptide, LANCE TR-FRET | inhibition, % at 12.5 µM | Q9H3R0 | 96,000 compounds, 0.15% hits;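 active = mean replicate inhibition above about 25%, with at least 55% of replicates also reaching it, limit read from the data, passing the limit was not always enough; inconclusive = only one of those two conditions met; inactive = neither condition met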
#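 Compound: one test concentration per compound; Material: GST-GASC-1 enzyme fragment 2-372; Amount: GASC-1 enzyme at 10 nM final in reaction; Also added: H3K9me3 peptide substrate, Fe(II), 2-oxoglutarate; Technique: LANCE TR-FRET; Times: 30 min demethylation and 1 h detection at room temperature.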
# T cruzi growth-1 – T. cruzi proliferation inhibition; T. cruzi beta-gal in NIH3T3, GalScreen luminescence, 90 h; inhibition, % at 8.34 µM; 77,000 compounds, 5.9% hits;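 active = mean inhibition above about 93%, with at least 55% of replicates each passing it, limit read from the data, passing the limit was not always enough; inconclusive = only one of those two conditions holds; inactive = neither condition holds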
# T cruzi growth-2 – blocks T. cruzi growth in NIH3T3 host cells | shares compounds with T cruzi growth-1 | T. cruzi beta-gal in NIH3T3, GalScreen luminescence, 90 h | inhibition, % at 8.35 µM | 5,600 compounds, 72% hits;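 active = mean replicate inhibition above about 95% and at least 55% of replicates individually reaching it, limit read from the data; inconclusive = only one of the two criteria is met; inactive = neither criterion is met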
# T cruzi growth-3 – Trypanosoma cruzi proliferation inhibition. shares compounds with T cruzi growth-1. 5,600 compounds, 21% hits. AID 651740. inhibition, % at 2.09 µM. T. cruzi beta-gal in NIH3T3, GalScreen luminescence, 90 h;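 active = mean inhibition above about 95%, with at least 55% of replicates also reaching it, limit read from the data; inconclusive = meets just one of the two conditions; inactive = meets neither condition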;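 note: plate controls were neutral control median for no effect and positive control median for full effect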
# NIH3T3 tox – cytotoxicity in mouse NIH/3T3 fibroblasts. cytotoxicity (signal decrease), % at 8.35 µM. shares compounds with T cruzi growth-1. 5,600 compounds, 14% hits. NIH/3T3 viability, CellTiter-Glo ATP luminescence, 90 h. AID 651742;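 active = mean signal decrease across replicates above about 35% based on untreated-well scatter, with enough replicates individually passing, limit read from the data; inconclusive = no rule stated though some were filed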;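 note: 0% = median of neutral control wells and 100% = median of positive control wells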
# NIH3T3 tox 2 – cytotoxicity in mouse NIH/3T3 fibroblasts; shares compounds with T cruzi growth-1; NIH/3T3 viability, CellTiter-Glo ATP luminescence, 90 h; inhibition, % at 24.9 µM; 5,600 compounds, 56% hits; AID 651744;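 active = mean loss of cell viability signal at or above a set limit, and enough replicates individually reaching it; inconclusive = meets only the mean limit or only the replicate share; inactive = meets neither condition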;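 note: 0% = median of neutral control wells and 100% = median of positive control wells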
# Starred values were filed as active, the others as inactive; ? = inconclusive; · = no result given; ! = repeats disagree.
SMILES,IDH1 mut inh,GASC1 inh,T cruzi growth-1,T cruzi growth-2,T cruzi growth-3,NIH3T3 tox,NIH3T3 tox 2
Cc1ccc(S(=O)(=O)Nc2ccc3c(c2)C(=O)N([C@@H](C)CO)C[C@H](C)[C@H](CN(C)S(=O)(=O)c2ccccc2)OCCCC[C@H](C)O3)cc1,·,-2,111*,106*,79,9,8
COc1cc(Cl)c(C)cc1NC(=O)CN(C)S(=O)(=O)c1ccccc1,0,·,·,·,·,·,·
CCOC(=O)CSc1nc2sccn2c1C=Nc1cc(Cl)cc(Cl)c1,1,·,·,·,·,·,·
C[C@H](CO)N1C[C@H](C)[C@@H](CN(C)C(=O)c2cccc(F)c2)Oc2cc(-c3ccncc3)ccc2S1(=O)=O,17,-2,110*,95,52,22,44*
O=C(CSc1nnc(-c2cccnc2)n1C1CCCCC1)Nc1ccc(Cl)cc1,0,·,·,·,·,·,·
COc1cccc(-c2ccc([C@H]3[C@@H](CO)N4CCCCN(C(=O)c5ccc6c(c5)OCO6)C[C@H]34)cc2)c1,·,1,110*,105*,87,33,106*
CC(C)CC#Cc1ccc2c(c1)O[C@H](CN(C)C(=O)C1CCCCC1)[C@H](C)CN([C@@H](C)CO)S2(=O)=O,1,-1,112*,102*,103*,29,104*
C[C@H]1CN([C@@H](C)CO)C(=O)c2cc(C#CC3CCCCC3)cnc2O[C@@H]1CN(C)S(=O)(=O)c1ccccc1,·,-1,?,111*,80,13,87*
COc1ccc(NC(=O)N(C)C[C@H]2OCCCC[C@@H](C)Oc3ccc(N(C)C)cc3C(=O)N([C@H](C)CO)C[C@@H]2C)cc1,0,1,105*!,53,11,21,34*
CN1CCN(CCn2c(-c3ccc(Br)cc3)cn3c4ccccc4nc23)CC1,0,·,·,·,·,·,·
C[C@@H]1CCCCO[C@@H](CN(C)Cc2ccc3c(c2)OCO3)[C@H](C)CN([C@H](C)CO)C(=O)c2cc(NC(=O)Nc3ccccc3)ccc2O1,1,-1,?,99*,105*,12,104*
COc1cccc(NC(=O)N(C)C[C@@H]2Oc3cc(C#Cc4ccncc4)ccc3S(=O)(=O)N([C@@H](C)CO)C[C@@H]2C)c1,·,-2,49,·,·,·,·
Cc1cccc(OCC(=O)Nc2ccc(Cl)c(-c3nc4ccccc4s3)c2)c1,0,·,·,·,·,·,·
COc1ccc(S(=O)(=O)Nc2ccc3c(c2)C(=O)N([C@H](C)CO)C[C@H](C)[C@H](CN(C)S(=O)(=O)c2ccc(Cl)cc2)OCCCC[C@@H](C)O3)cc1,·,4,94,·,·,·,·
CC(C)CC#Cc1ccc2c(c1)O[C@H](CN(C)C(=O)Nc1ccccc1)[C@@H](C)CN([C@@H](C)CO)S2(=O)=O,0,-1,125*,105*,?,11,101*
C[C@@H]1CN([C@@H](C)CO)C(=O)c2cc(NS(=O)(=O)c3cccs3)ccc2O[C@@H](C)CCCCO[C@H]1CN(C)Cc1ccc(C(=O)O)cc1,·,-1,-69,·,·,·,·
Cn1c(SCC(=O)Nc2ccc(I)cc2)nnc1-c1ccc(Cl)cc1,0,·,·,·,·,·,·
C[C@@H]1CN([C@H](C)CO)S(=O)(=O)c2ccc(-c3cncnc3)cc2O[C@@H]1CN(C)Cc1cncnc1,0,2,25,·,·,·,·
N#C[C@H]1[C@@H](c2ccc(-c3cccnc3)cc2)[C@@H](CO)N1C(=O)Nc1ccc(F)cc1,·,1,105*,108*,56,-30,-8
COc1cc(NC(=O)CN(C)S(=O)(=O)c2ccc3ccccc3c2)c(OC)cc1Cl,0,·,·,·,·,·,·
C[C@H]1CCCCO[C@H](CN(C)C(=O)Nc2ccc(C(F)(F)F)cc2)[C@@H](C)CN([C@@H](C)CO)C(=O)c2cc(NC(=O)Cc3ccccc3)ccc2O1,0,-1,?,101*,113*,30,17
COc1ccc(OC)c(C(=O)CSc2nnc(-c3ccccn3)n2-c2ccc(C)cc2)c1,0,·,·,·,·,·,·
OC[C@@H]1[C@@H](c2ccc(-c3cccnc3)cc2)[C@@H]2CN(CC3CCOCC3)CCCCN12,·,·,-47,·,·,·,·
CCC(C)c1ccc(NC(=O)CSc2nc3ncccc3[nH]2)cc1 (stereo unspecified),0,·,·,·,·,·,·
C/C=C/c1ccc2c(c1)O[C@@H](CN(C)Cc1ccncc1)[C@@H](C)CN([C@@H](C)CO)S2(=O)=O,2,1,109*,96*,101*,33,29*
SMILES,IDH1 mut inh,GASC1 inh,T cruzi growth-1,T cruzi growth-2,T cruzi growth-3,NIH3T3 tox,NIH3T3 tox 2
CCc1cnc(N2[C@H](CO)[C@H](c3ccccc3)[C@@H]2C#N)s1,·,0,-8,·,·,·,·
CCc1ccc(OCC(=O)Nc2sc3c(c2C(=O)OC)CCC3)c(Br)c1,0,·,·,·,·,·,·
CC1CCN(C(=O)c2ccc3c(=O)nc4c(-c5ccccc5)n[nH]n4c3c2)CC1,-1,·,·,·,·,·,·
CCc1c(C)sc(NC(=S)Nc2cnccn2)c1C(=O)OC,0,·,·,·,·,·,·
COc1cc2c(cc1NC(=O)COC(C)=O)oc1ccccc12,0,·,·,·,·,·,·
N#Cc1nc(-c2ccccc2Cl)oc1NCCCN1CCOCC1,0,·,·,·,·,·,·
C[C@@H]1CN([C@H](C)CO)S(=O)(=O)c2ccc(C3=CCCCC3)cc2O[C@@H]1CN(C)C(=O)c1ccc(F)cc1,·,3,113*,107*,91,18,101*
CC(=O)N1CCCCN2[C@@H](CO)[C@H](c3ccc(-c4ccccc4)cc3)[C@@H]2C1,·,7,104*,65,46,32,42*
COC(=O)c1ccc(NC(=O)CSc2nnc(-c3ccc(Br)cc3)o2)cc1,0,·,·,·,·,·,·
C[C@@H]1CCCCO[C@H](CN(C)C(=O)c2ccccc2)[C@H](C)CN([C@@H](C)CO)C(=O)c2cc(NC(=O)CCCCCC(=O)Nc3ccccc3N)ccc2O1,·,1,99*,107*,103*,5,2
N#C[C@@H]1[C@@H](c2ccc(C3=CCCC3)cc2)[C@H](CO)N1C(=O)c1cccc(F)c1,·,-4,62,·,·,·,·
CN(C)C1=NC(C(F)(F)F)(C(F)(F)F)N=C(c2ccccc2)O1,0,·,·,·,·,·,·
COc1ccc(NC(=O)CN(C2CCCCC2)S(=O)(=O)c2ccc(Cl)cc2)cc1,0,·,·,·,·,·,·
CC(C)CC#Cc1ccc2c(c1)O[C@H](CN(C)C(=O)C1CCOCC1)[C@@H](C)CN([C@H](C)CO)S2(=O)=O,0,-1,82,·,·,·,·
